# Assays:
# Type in all cases: functional
# HL-60(TB) = assay: Growth inhibition of human HL-60(TB) cells at 10 uM after 48 hrs by coulter counter analysis; details: HL-60, 48 h, read-out: GI
# Summary of the method: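 Cells grown in RPMI 1640 with 10% FBS. Compound was dissolved in DMSO and diluted in PBS (under 1% DMSO final), then added in duplicate wells to culture at 6 × 10⁴ cells/ml. PBS/DMSO vehicle controls were included. Incubated at 37 °C, humidified 5% CO₂, for 48 h. Cells were diluted 10-fold in saline and Coulter-counted. Single-dose NCI-60 screen, read as percent growth inhibition.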
# K562 = assay: Growth inhibition of human K562 cells at 10 uM after 48 hrs by coulter counter analysis; details: K562, 48 h, read-out: GI
# Summary of the method: (§1)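 Single-dose NCI 60-line panel screen of test compounds. Cells grown in RPMI 1640 with 10% FBS. Compounds dissolved in DMSO, then diluted in phosphate buffer saline (final DMSO below 1%). Wells run in duplicate at 6 × 10⁴ cells/ml. Controls held PBS and DMSO at matching dilutions. Incubation 48 h at 37 °C under humidified 5% CO2. Cells diluted tenfold in saline and counted by Coulter counter. Percent growth inhibition taken from mean-graph of treated-cell growth.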
# RPMI-8226 = assay: Growth inhibition of human RPMI8226 cells at 10 uM after 48 hrs by coulter counter analysis; details: RPMI-8226, 48 h, read-out: GI; summary of the method: as §1
# A549 = assay: Growth inhibition of human A549/ATCC cells at 10 uM after 48 hrs by coulter counter analysis; details: A549, 48 h, read-out: GI; summary of the method: as §1
# HOP-92 = assay: Growth inhibition of human HOP92 cells at 10 uM after 48 hrs by coulter counter analysis; details: HOP-92, 48 h, read-out: GI; summary of the method: as §1
# NCI-H460 = assay: Growth inhibition of human NCI-H460 cells at 10 uM after 48 hrs by coulter counter analysis; details: NCI-H460, 48 h, read-out: GI; summary of the method: as §1
# COLO 205 = assay: Growth inhibition of human COLO205 cells at 10 uM after 48 hrs by coulter counter analysis; details: COLO 205, 48 h, read-out: GI; summary of the method: as §1
# HCC 2998 = assay: Growth inhibition of human HCC2998 cells at 10 uM after 48 hrs by coulter counter analysis; details: HCC 2998, 48 h, read-out: GI; summary of the method: as §1
# HCT-15 = assay: Growth inhibition of human HCT15 cells at 10 uM after 48 hrs by coulter counter analysis; details: HCT-15, 48 h, read-out: GI; summary of the method: as §1
# HT-29 = assay: Growth inhibition of human HT-29 cells at 10 uM after 48 hrs by coulter counter analysis; details: HT-29, 48 h, read-out: GI; summary of the method: as §1
# SW-620 = assay: Growth inhibition of human SW620 cells at 10 uM after 48 hrs by coulter counter analysis; details: SW-620, 48 h, read-out: GI
# Summary of the method: (§2)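 Single-dose screen in the NCI 60 cell line panel. Cells grown in RPMI 1640 with 10% FBS. Compounds dissolved in DMSO and diluted in phosphate buffered saline, final DMSO under 1%. Duplicate wells seeded from culture at 6 × 10⁴ cells/ml. Incubated 48 h at 37 °C, humidified, 5% CO2. Cells diluted tenfold in saline and Coulter-counted. Percent growth inhibition computed against PBS/DMSO controls.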
# SF-268 = assay: Growth inhibition of human SF268 cells at 10 uM after 48 hrs by coulter counter analysis; details: SF-268, 48 h, read-out: GI; summary of the method: as §1
# SF-539 = assay: Growth inhibition of human SF539 cells at 10 uM after 48 hrs by coulter counter analysis; details: SF-539, 48 h, read-out: GI; summary of the method: as §1
# SNB-19 = assay: Growth inhibition of human SNB19 cells at 10 uM after 48 hrs by coulter counter analysis; details: SNB-19, 48 h, read-out: GI; summary of the method: as §1
# U-251 = assay: Growth inhibition of human U251 cells at 10 uM after 48 hrs by coulter counter analysis; details: U-251, 48 h, read-out: GI; summary of the method: as §2
# LOX IMVI = assay: Growth inhibition of human LOXIMVI cells at 10 uM after 48 hrs by coulter counter analysis; details: read-out: GI; summary of the method: as §1
# Malme-3M = assay: Growth inhibition of human MALME-3M cells at 10 uM after 48 hrs by coulter counter analysis; details: read-out: GI; summary of the method: as §1
# SK-MEL-28 = assay: Growth inhibition of human SK-MEL-28 cells at 10 uM after 48 hrs by coulter counter analysis; details: SK-MEL-28, 48 h, read-out: GI; summary of the method: as §1
# IGROV-1 = assay: Growth inhibition of human IGROV1 cells at 10 uM after 48 hrs by coulter counter analysis; details: IGROV-1, 48 h, read-out: GI; summary of the method: as §1
# OVCAR-3 = assay: Growth inhibition of human OVCAR3 cells at 10 uM after 48 hrs by coulter counter analysis; details: OVCAR-3, 48 h, read-out: GI; summary of the method: as §1
# [1] = Growth inhibition of human NCI-ADR-RES cells at 10 uM after 48 hrs by coulter counter analysis; details: read-out: GI; summary of the method: as §1
# 786-0 = assay: Growth inhibition of human 786-0 cells at 10 uM after 48 hrs by coulter counter analysis; details: 786-0, 48 h, read-out: GI; summary of the method: as §1
# A498 = assay: Growth inhibition of human A498 cells at 10 uM after 48 hrs by coulter counter analysis; details: A498, 48 h, read-out: GI; summary of the method: as §1
# CAKI-1 = assay: Growth inhibition of human Caki1 cells at 10 uM after 48 hrs by coulter counter analysis; details: CAKI-1, 48 h, read-out: GI; summary of the method: as §1
# RXF 393 = assay: Growth inhibition of human RXF393 cells at 10 uM after 48 hrs by coulter counter analysis; details: RXF 393, 48 h, read-out: GI; summary of the method: as §1
# SN12C = assay: Growth inhibition of human SN12C cells at 10 uM after 48 hrs by coulter counter analysis; details: read-out: GI; summary of the method: as §1
# UO-31 = assay: Growth inhibition of human UO31 cells at 10 uM after 48 hrs by coulter counter analysis; details: UO-31, 48 h, read-out: GI; summary of the method: as §2
# PC-3 = assay: Growth inhibition of human PC3 cells at 10 uM after 48 hrs by coulter counter analysis; details: PC-3, 48 h, read-out: GI; summary of the method: as §1
# DU-145 = assay: Growth inhibition of human DU145 cells at 10 uM after 48 hrs by coulter counter analysis; details: DU-145, 48 h, read-out: GI; summary of the method: as §1
# [2] = Growth inhibition of human Hs 578T cells at 10 uM after 48 hrs by coulter counter analysis; details: read-out: GI; summary of the method: as §1
# BT-549 = assay: Growth inhibition of human BT549 cells at 10 uM after 48 hrs by coulter counter analysis; details: BT-549, 48 h, read-out: GI; summary of the method: as §1
# MDA-MB-468 = assay: Growth inhibition of human MDA-MB-468 cells at 10 uM after 48 hrs by coulter counter analysis; details: MDA-MB-468, 48 h, read-out: GI; summary of the method: as §1
# CCRF-CEM = assay: Growth inhibition of human CCRF-CEM cells at 10 uM after 48 hrs by coulter counter analysis; details: read-out: GI; summary of the method: as §1
structure (smiles),measurement,setting,value
CCOC(=O)c1sc(NC(=O)C(C)N2CCN(C)CC2)nc1C (stereo not drawn),inhibition of growth at 10 µM,HL-60(TB),< 10%
same,inhibition of growth at 10 µM,K562,< 10%
same,inhibition of growth at 10 µM,RPMI-8226,< 10%
same,inhibition of growth at 10 µM,A549,< 10%
same,inhibition of growth at 10 µM,HOP-92,< 10%
same,inhibition of growth at 10 µM,NCI-H460,< 10%
same,inhibition of growth at 10 µM,COLO 205,< 10%
same,inhibition of growth at 10 µM,HCC 2998,< 10%
same,inhibition of growth at 10 µM,HCT-15,< 10%
same,inhibition of growth at 10 µM,HT-29,< 10%
same,inhibition of growth at 10 µM,SW-620,< 10%
same,inhibition of growth at 10 µM,SF-268,< 10%
same,inhibition of growth at 10 µM,SF-539,< 10%
same,inhibition of growth at 10 µM,SNB-19,< 10%
same,inhibition of growth at 10 µM,U-251,< 10%
same,inhibition of growth at 10 µM,LOX IMVI,< 10%
same,inhibition of growth at 10 µM,Malme-3M,< 10%
same,inhibition of growth at 10 µM,SK-MEL-28,< 10%
same,inhibition of growth at 10 µM,IGROV-1,< 10%
same,inhibition of growth at 10 µM,OVCAR-3,< 10%
same,inhibition of growth at 10 µM,[1],< 10%
same,inhibition of growth at 10 µM,786-0,< 10%
same,inhibition of growth at 10 µM,A498,< 10%
same,inhibition of growth at 10 µM,CAKI-1,< 10%
same,inhibition of growth at 10 µM,RXF 393,< 10%
same,inhibition of growth at 10 µM,SN12C,< 10%
same,inhibition of growth at 10 µM,UO-31,13.1%
same,inhibition of growth at 10 µM,PC-3,< 10%
same,inhibition of growth at 10 µM,DU-145,< 10%
same,inhibition of growth at 10 µM,[2],< 10%
same,inhibition of growth at 10 µM,BT-549,< 10%
same,inhibition of growth at 10 µM,MDA-MB-468,< 10%
same,inhibition of growth at 10 µM,CCRF-CEM,< 10%
